Laboratory results from ChEMBL document CHEMBL4393692, “Thiazolidinone/thiazole based hybrids - New class of antitrypanosomal agents” (Eur J Med Chem, 2019).
Values belong to the compound of their own block, whether it stands above or below them.

Assays:
[1] = test system: Trypanosoma brucei gambiense; assay: Antitrypanosomal activity against bloodstream form of Trypanosoma brucei gambiense Feo reduction in parasite growth after 72 hrs by resazurin dye based fluorescence assay; type: functional, organism-based
Method in brief: (§1)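 Bloodstream parasites cultured in HMI9 with 10% FCS at 37°C under 5% CO2. Log-phase cells harvested at 3000xg, plated at 10^5 cells/ml with dilutions from 10 down to 0.625 µg/ml (DMSO stocks) for 72 h. Resazurin added at 45 µM final, fluorescence read after a further 4 h. Inhibition vs DMSO control. IC50 from dose-response curve, mean ± SD of three independent experiments.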

[2] = Cytotoxicity against human AB943 cells assessed as reduction in cell viability after 5 days resazurin dye based fluorescence assay; conditions: 120 h
Method in brief: (§2)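 Human primary fibroblasts grown in RPMI with 25 mM HEPES pH 7.3 and 10% FCS, 37°C, 5% CO2. After trypsinisation, seeded at 5000 cells/well and incubated 24 h. Then washed and exposed to two-fold drug dilutions, final DMSO below 1%, for 5 days. Resazurin added, fluorescence read (ex 530/em 590 nm) after 4 h. Growth inhibition vs DMSO control. SI = IC50 fibroblast / IC50 T. b. gambiense.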

[3] = Selectivity index, ratio of IC50 for human AB943 cells to IC50 of bloodstream form of Trypanosoma brucei gambiense Feo; type: toxicity; conditions: read-out: Ratio IC50; method in brief: as §2
[4] = Acute toxicity in ip dosed mouse by Litchfield-Wilcoxon method; type: organism-based; conditions: in vivo
Method in brief: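 White male mice of 23-25 g; compounds dissolved in 0.9% NaCl saline with 1-2 drops Tween-80, stock prepared immediately before use. Single intraperitoneal injection at increasing doses within 100–1000 mg/kg, 4 or 5 dose levels with 6 animals per dose. LD50 derived by the Litchfield-Wilcoxon method.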

[5] = test system: Trypanosoma brucei brucei; assay: Antitrypanosomal activity against bloodstream form of Trypanosoma brucei brucei 90-13 reduction in parasite growth after 72 hrs by resazurin dye based fluorescence assay; type: functional, organism-based; conditions: 90-13, 72 h; method in brief: as §1

Compound: CC1S/C(=N\N=C\c2c(-c3ccccc3)[nH]c3ccccc23)NC1=O (stereo not drawn)
IC50 [1]: 0.21 µM
IC50 [2]: 28.1 µM
selectivity ratio [3]: 130
LD50 [4]: 220 mg/kg

IC50 [5]: 2.39 µM
IC50 [1]: 4.64 µM
Compound: CC1CS(=O)(=O)CCN1/N=C/c1ccc([N+](=O)[O-])o1 (stereo not drawn) [NIFURTIMOX]
IC50 [2]: 65.1 µM
selectivity ratio [3]: 14

Compound: CC1S/C(=N\N=C\c2c(-c3ccc(Cl)cc3)[nH]c3ccccc23)NC1=O (stereo not drawn)
IC50 [1]: 2.22 µM
IC50 [2]: 5.22 µM
selectivity ratio [3]: 2
LD50 [4]: 310 mg/kg

Compound: O=C(O)CC1S/C(=N\N=C\c2c(-c3ccccc3)[nH]c3ccccc23)NC1=O (stereo not drawn)
LD50 [4]: 240 mg/kg

Compound: O=C(O)CC1S/C(=N\N=C\c2c(-c3ccc(Cl)cc3)[nH]c3ccccc23)NC1=O (stereo not drawn)
LD50 [4]: 290 mg/kg

IC50 [5]: 0.0014 µM
IC50 [1]: 0.0015 µM
Compound: N=C(N)c1ccc(OCCCCCOc2ccc(C(=N)N)cc2)cc1 [PENTAMIDINE]
IC50 [2]: 23.2 µM

Compound: CCC1S/C(=N\N=C\c2c(-c3ccccc3)[nH]c3ccccc23)NC1=O (stereo not drawn)
IC50 [5]: 0.03 µM
IC50 [1]: 0.11 µM
IC50 [2]: 24.8 µM
selectivity ratio [3]: 220
LD50 [4]: 220 mg/kg

Compound: CC(=O)OCCC1S/C(=N\N=C\c2c(-c3ccccc3)[nH]c3ccccc23)NC1=O (stereo not drawn)
IC50 [5]: 0.06 µM
IC50 [1]: 0.23 µM
IC50 [2]: 20.9 µM
selectivity ratio [3]: 95
LD50 [4]: 200 mg/kg

Compound: CCC1S/C(=N\N=C\c2c(-c3ccc(Cl)cc3)[nH]c3ccccc23)N(c2ccc(O)cc2)C1=O (stereo not drawn)
IC50 [1]: 0.86 µM
IC50 [2]: 85.9 µM
selectivity ratio [3]: 100
LD50 [4]: 330 mg/kg

Compound: O=C1CS/C(=N\N=C\c2c(-c3ccc(Cl)cc3)[nH]c3ccccc23)N1
IC50 [1]: 3.93 µM
LD50 [4]: 270 mg/kg
